Activity calls are given as the source filed them. No cut-off for these calls is given here.
Target: P2Y purinoceptor 12 (Homo sapiens) (UniProt Q9H244)
Assay: Agonist activity at P2Y12 in human platelets assessed as effect on VASP phosphorylation at 200 uM by CY-QUANT VASP/P2Y12 ELISA method
In short: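 VASP phosphorylation read by CY-QUANT VASP/P2Y12 ELISA kit, run per manufacturer's instructions. Platelets were exposed to PGE1, and PGE1-induced phosphorylation was set as 100%. ADP served as the P2Y12 agonist reference. Compounds were tested at 200 µM together with ADP. Per se effect at 200 µM was checked with PGE1 alone, without ADP.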

Chain of P2Y purinoceptor 12 (Homo sapiens) (Q9H244 whole entry): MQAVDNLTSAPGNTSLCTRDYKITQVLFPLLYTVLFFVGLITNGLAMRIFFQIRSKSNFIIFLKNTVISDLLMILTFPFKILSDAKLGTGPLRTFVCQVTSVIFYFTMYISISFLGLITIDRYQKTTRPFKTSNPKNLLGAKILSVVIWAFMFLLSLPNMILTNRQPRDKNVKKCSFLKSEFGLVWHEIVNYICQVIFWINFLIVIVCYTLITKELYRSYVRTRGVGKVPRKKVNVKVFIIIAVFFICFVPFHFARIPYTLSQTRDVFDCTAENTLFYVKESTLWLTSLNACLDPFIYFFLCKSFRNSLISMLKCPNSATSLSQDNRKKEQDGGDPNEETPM

**Q.** For `CCCCCCCCn1nnc2c([N+](=O)[O-])cccc21`, which Activity is on record?
**A.** inactive

**Q.** How did the Activity turn out when `O=[N+]([O-])c1cccc2nn(CCCCl)nc12` was run?
**A.** inactive

**Q.** How did the Activity turn out when `CCCCCn1nnc2c([N+](=O)[O-])cccc21` was run?
**A.** inactive

**Q.** For `Cc1ccc(S(=O)(=O)n2nnc3c([N+](=O)[O-])cccc32)cc1`, which Activity is on record?
**A.** inactive

**Q.** How did the Activity turn out when `O=C(c1ccccc1)n1nnc2c([N+](=O)[O-])cccc21` was run?
**A.** inactive

**Q.** For `CCCCCCCn1nnc2c([N+](=O)[O-])cccc21`, which Activity is on record?
**A.** inactive

**Q.** Which Activity does the source give for `CCn1nnc2c([N+](=O)[O-])cccc21` here?
**A.** inactive

**Q.** Which Activity does the source give for `CCCCCCCCn1nc2cccc([N+](=O)[O-])c2n1` here?
**A.** inactive

**Q.** `CCCCCn1nc2cccc([N+](=O)[O-])c2n1` was tested. Which Activity did it give?
**A.** inactive

**Q.** `O=[N+]([O-])c1cccc2c1nnn2Cc1ccccc1` was tested. Which Activity did it give?
**A.** inactive

**Q.** For `O=[N+]([O-])c1cccc2c1nnn2CCCCl`, which Activity is on record?
**A.** inactive

**Q.** For `CCCCCCn1nc2cccc([N+](=O)[O-])c2n1`, which Activity is on record?
**A.** inactive

**Q.** `CCCn1nc2cccc([N+](=O)[O-])c2n1` was tested. Which Activity did it give?
**A.** inactive

**Q.** For `CCn1nc2cccc([N+](=O)[O-])c2n1`, which Activity is on record?
**A.** inactive

**Q.** Which Activity does the source give for `Cn1nc2cccc([N+](=O)[O-])c2n1` here?
**A.** inactive

**Q.** With `CCCn1nnc2c([N+](=O)[O-])cccc21` as the molecule, how does the Activity read?
**A.** inactive

**Q.** With `Cn1nnc2c([N+](=O)[O-])cccc21` as the molecule, how does the Activity read?
**A.** inactive

**Q.** How did the Activity turn out when `Cn1nnc2cccc([N+](=O)[O-])c21` was run?
**A.** inactive

**Q.** For `O=[N+]([O-])c1cccc2nn(Cc3ccccc3)nc12`, which Activity is on record?
**A.** inactive

**Q.** With `CCCCCCn1nnc2c([N+](=O)[O-])cccc21` as the molecule, how does the Activity read?
**A.** inactive

**Q.** Which Activity does the source give for `CCCCCCCn1nc2cccc([N+](=O)[O-])c2n1` here?
**A.** inactive

**Q.** With `CCCCn1nnc2c([N+](=O)[O-])cccc21` as the molecule, how does the Activity read?
**A.** inactive

**Q.** Which Activity does the source give for `CCCCn1nc2cccc([N+](=O)[O-])c2n1` here?
**A.** inactive
